Measured values from different studies.
Protocols differ between the studies behind these lines.
Target: Serine/threonine-protein kinase 10 (STK10, Homo sapiens, UniProt O94804)

SMILES | observed | action | method | cells | concentration | measurement | result
Cc1noc([C@H]2C[C@@H](c3ccc(C(F)(F)F)cc3)CN(C(=O)N3CCS(=O)(=O)C3)C2)n1 | cell-free assay |  | competition with immobilised ligand |  | 1 µM | remaining binding | 100%
CNC(=O)c1cc(Oc2ccc(NC(=O)Nc3ccc(Cl)c(C(F)(F)F)c3)cc2)ccn1 | enzyme activity | inhibitor |  |  | 10 µM | inhibition | 88%
Cc1ccc(NC(=O)c2ccc(C)c(C(F)(F)F)c2)cc1C#Cc1nn(C2CCC(O)CC2)c2ncnc(N)c12 (centres unmarked) | cell-free assay |  |  |  | 10 µM | remaining signal | 16%
O=S(=O)(NC1CCC(c2cc(F)ccc2F)(S(=O)(=O)c2ccc(Cl)cc2)CC1)C(F)(F)F (centres unmarked) | cell-free assay |  | competition with immobilised ligand |  | 1 µM | remaining binding | 100%
CN1CC(Oc2cnc(C#N)cc2-c2ccn3nc(NC(=O)C4CC4)cc3c2)C1 | enzyme activity | inhibitor |  |  | 1 µM | inhibition | 30%
NS(=O)(=O)c1cc(NC(=O)Cc2ccccc2)ccc1Oc1cccc(Cl)c1 | cell-free assay |  | competition with immobilised ligand |  | 1 µM | remaining binding | 65%
COc1cc(Cl)c(C(=O)N[C@@H](CN[C@H]2CC[C@@H](N)CC2)Cc2ccc(C#N)cc2)cc1-c1ccc(CN[C@H](C)c2ccc(C)cc2)o1 | enzyme activity | inhibitor |  |  | 1 µM | remaining activity | 110%
CC(C)c1ccc(NC(=O)c2cccs2)c(-c2nc3ccccc3[nH]c2=O)c1 | enzyme activity | inhibitor |  |  | 1 µM | activity vs control | 103%
CCN(CC)CCNC(=O)c1c(C)[nH]c(/C=C2\C(=O)Nc3ccc(F)cc32)c1C | enzyme activity | inhibitor |  |  | 0.3 µM | inhibition | 37%
N#CCCc1ccc2c(c1)-c1[nH]c3ccc([N+](=O)[O-])cc3c1CC(=O)N2 | cell-free assay |  |  |  | 0.5 µM | remaining signal | 74.1%
Cc1ccc(C(=O)Nc2ccc(CN3CCN(C)CC3)c(C(F)(F)F)c2)cc1C#Cc1cnc2cccnn12 | enzyme activity | inhibitor |  |  | 23.5 nM | remaining activity | 0.05%
CCN1CCN(Cc2ccc(NC(=O)c3ccc(C)c(/C=C/c4cnc5[nH]ccc5c4OC)c3)cc2C(F)(F)F)CC1 | target engagement in cells | inhibitor | chemoproteomics | A-375 | 50 nM | inhibition | -39.1%
O=C(Nc1cnn(-c2csc(C(=O)NC3COC3)c2)c1)Nc1ccccc1Cl | enzyme activity | inhibitor |  |  | 5 µM | remaining activity | 87.9%
CCCS(=O)(=O)Nc1ccc(F)c(C(=O)c2c[nH]c3ncc(-c4ccc(Cl)cc4)cc23)c1F | enzyme activity | inhibitor |  |  | 1 µM | inhibition | < 10%
CCOCCn1cc(C(=O)Nc2ccc(-n3nc(-c4cccnc4)cc3C(F)(F)F)cn2)ccc1=O | cell-free assay |  | competition with immobilised ligand |  | 1 µM | remaining binding | 100%
CCN1CCN(Cc2ccc(NC(=O)c3ccc(C)c(Oc4ccnc5[nH]ccc45)c3)cc2C(F)(F)F)CC1 | target engagement in cells | inhibitor | chemoproteomics | A-375 | 0.5 µM | inhibition | -177%
COc1cc2nccc(Oc3ccc(NC(=O)Nc4ccc(F)cc4F)c(F)c3)c2cc1OC | thermal stability |  | DSF |  | 10 µM | ΔTm | > 10 °C
O=C1CCc2cc(Nc3cc(OC4CCOCC4)c([N+](=O)[O-])cc3Cl)ccc2N1 | cell-free assay |  | competition with immobilised ligand |  | 1 µM | remaining binding | 100%
O=C1NC(=O)c2cc(Nc3ccc(F)cc3)c(Nc3ccc(F)cc3)cc21 | cell-free assay |  |  |  | 0.5 µM | remaining signal | 79.2%
FC(F)(F)c1ccc2c(c1)nc(-c1cccnc1)n2C1CC1 | cell-free assay |  | competition with immobilised ligand |  | 1 µM | remaining binding | 100%
O=C1Nc2ccc(Cl)cc2C1=Cc1cc(Cl)c(O)c(Cl)c1 | cell-free assay |  |  |  | 0.5 µM | remaining signal | 77.1%
O=C(O)[C@H]1[C@H](Cn2nnc3ccccc3c2=O)CC[C@@H]1C(=O)c1ccc(OCCC2CCOCC2)cc1 | cell-free assay |  | competition with immobilised ligand |  | 1 µM | remaining binding | 100%
CNC(=O)c1cc2c(Oc3ccc(NC(=O)C4(C(=O)Nc5ccc(F)cc5)CC4)cc3)ccnc2cc1OC | enzyme activity | inhibitor | radiometric |  | 1 µM | inhibition | 75%
